Activity calls are given as the source filed them. The calls are words filed in the database; no cut-off is given here.
Tests used:
SK-OV-3 = assay: Growth inhibition of human SKOV3 cells by NCI anti-cancer screening method; assay type: functional
MOLT-4 = assay: Growth inhibition of human MOLT4 cells by NCI anti-cancer screening method; assay type: functional
OVCAR-5 = assay: Growth inhibition of human OVCAR5 cells by NCI anti-cancer screening method; assay type: functional
SK-MEL-28 = assay: Growth inhibition of human SK-MEL-28 cells by NCI anti-cancer screening method; assay type: functional
A-375 [1] = assay: Decrease in Bcl-2 mRNA expression in human A375 cells at 4 uM after 24 hrs by RT-PCR
NCI = assay: Growth inhibition of human […] cells by NCI anti-cancer screening method; assay type: functional
UO-31 = assay: Growth inhibition of human UO31 cells by NCI anti-cancer screening method; assay type: functional
SF-539 = assay: Growth inhibition of human SF539 cells by NCI anti-cancer screening method; assay type: functional
SNB-19 = assay: Growth inhibition of human SNB19 cells by NCI anti-cancer screening method; assay type: functional
IGROV-1 = assay: Growth inhibition of human IGROV1 cells by NCI anti-cancer screening method; assay type: functional
A-375 [2] = assay: Increase in active caspase-3 protein level in human A375 cells at 4 uM after 24 hrs by Western blot; assay type: functional, cell-based
Procedure, shortened: (§1)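 A375 cells were exposed 24 h at 4 µM. Lysates (30 µg/lane) were run on 12% SDS-PAGE and transferred to PVDF, then probed overnight at 4 °C with anti-cleaved caspase-3 (1:200, detects 21 kDa) or anti-PARP (1:2000, detects 113 and 85 kDa). HRP secondary and chemiluminescence were used. β-tubulin was the loading control; untreated and DMSO controls were included.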

A549 = assay: Growth inhibition of human A549 cells by NCI anti-cancer screening method; assay type: functional
PC-3 = assay: Growth inhibition of human PC3 cells by NCI anti-cancer screening method; assay type: functional
UACC-62 = assay: Growth inhibition of human UACC62 cells by NCI anti-cancer screening method; assay type: functional
MDA-MB-435 = assay: Growth inhibition of human MDA-MB-435 cells by NCI anti-cancer screening method; assay type: functional
NCI-H23 = assay: Growth inhibition of human NCI-H23 cells by NCI anti-cancer screening method; assay type: functional
SW-620 = assay: Growth inhibition of human SW620 cells by NCI anti-cancer screening method; assay type: functional
T47D = assay: Growth inhibition of human T47D cells by NCI anti-cancer screening method; assay type: functional
OVCAR-4 = assay: Growth inhibition of human OVCAR4 cells by NCI anti-cancer screening method; assay type: functional
A498 = assay: Growth inhibition of human A498 cells by NCI anti-cancer screening method; assay type: functional
HCT-15 = assay: Growth inhibition of human HCT15 cells by NCI anti-cancer screening method; assay type: functional
ACHN = assay: Growth inhibition of human ACHN cells by NCI anti-cancer screening method; assay type: functional
KM12 = assay: Growth inhibition of human KM12 cells by NCI anti-cancer screening method; assay type: functional
SK-MEL-5 = assay: Growth inhibition of human SK-MEL-5 cells by NCI anti-cancer screening method; assay type: functional
M14 = assay: Growth inhibition of human M14 cells by NCI anti-cancer screening method; assay type: functional
EKVX = assay: Growth inhibition of human EKVX cells by NCI anti-cancer screening method; assay type: functional
A-375 [3] = assay: Decrease in CDK2 protein expression in human A375 cells at 4 uM after 24 hrs by Western blot; assay type: functional, cell-based
Procedure, shortened: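 A375 cells treated at 4 µM for 24 h, lysed, protein quantified by Bradford. 30 µg/lane run on 12% SDS-PAGE and transferred to PVDF. Blocked 2 h in TBST with 5% blocker. Probed with rabbit polyclonal CDK2 antibody (1:500) overnight at 4 °C, then HRP secondary (1:2000) 1 h. Chemiluminescent detection; β-tubulin loading control; untreated and DMSO controls.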

K562 = assay: Growth inhibition of human K562 cells by NCI anti-cancer screening method; assay type: functional
SF-268 = assay: Growth inhibition of human SF268 cells by NCI anti-cancer screening method; assay type: functional
HOP-92 = assay: Growth inhibition of human HOP92 cells by NCI anti-cancer screening method; assay type: functional
A-375 [4] = assay: Increase in cytochrome C release in human A375 cells at 4 uM after 24 hrs by Western blot; assay type: functional, cell-based
Procedure, shortened: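 Western blot of A375 cell lysates after 24 h exposure at 4 µM, with 30 µg protein/lane on 12% SDS-PAGE and transfer to PVDF. Probed overnight at 4 °C with anti-cytochrome c (1:500), then HRP secondary and chemiluminescence. β-actin was the loading control; untreated and DMSO-only cells served as controls.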

NCI-H226 = assay: Growth inhibition of human NCI-H226 cells by NCI anti-cancer screening method; assay type: functional
SN12C = assay: Growth inhibition of human SN12C cells by NCI anti-cancer screening method; assay type: functional
NCI-H322M = assay: Growth inhibition of human NCI-H322M cells by NCI anti-cancer screening method; assay type: functional
U-251 = assay: Growth inhibition of human U251 cells by NCI anti-cancer screening method; assay type: functional
A-375 [5] = assay: Increase in active PARP cleavage product (85kDa) level in human A375 cells at 4 uM after 24 hrs by Western blot; assay type: functional, cell-based; procedure, shortened: as §1
MCF7 = assay: Growth inhibition of human MCF7 cells by NCI anti-cancer screening method; assay type: functional
A-375 [6] = assay: Inhibition of NF-kappaB signaling in human A375 cells at 4 uM after 24 hrs by Western blot; assay type: cell-based
Procedure, shortened: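 A375 cells (DMEM, 10% FCS, 37 °C, 5% CO2) were treated at 4 µM for 24 h. Lysates were loaded at 30 µg protein/lane on 12% SDS-PAGE and transferred to PVDF. Membranes were blocked 2 h in TBST, incubated with primary antibody overnight at 4 °C (p53 1:100, p27 1:500, NF-κB p65 1:500), then HRP secondary 1 h, with chemiluminescent detection. β-actin was the loading control; untreated and DMSO controls were run.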

OVCAR-3 = assay: Growth inhibition of human OVCAR3 cells by NCI anti-cancer screening method; assay type: functional
DU-145 = assay: Growth inhibition of human DU145 cells by NCI anti-cancer screening method; assay type: functional
HT-29 = assay: Growth inhibition of human HT-29 cells by NCI anti-cancer screening method; assay type: functional
A-375 [7] = assay: Increase in p21 mRNA expression in human A375 cells at 4 uM after 24 hrs by RT-PCR; assay type: functional, cell-based
Procedure, shortened: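 RT-PCR on RNA from A375 cells treated 24 h at 4 µM, using Bcl-2- or p21-specific primers with GAPDH as internal control. Products were visualized on 1% agarose gels stained with ethidium bromide. Untreated and DMSO-treated cells served as controls.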

COc1cc2c(cc1OCCCCCOc1ccc(-n3c(C)nc4ccccc4c3=O)cc1)N=C[C@@H]1CCCN1C2=O gave a GI50 (SK-OV-3) of 430 nM, a GI50 (MOLT-4) of 190 nM and a GI50 (OVCAR-5) of 330 nM. The GI50 (SK-MEL-28) was 200 nM, the “Decrease in Bcl-2 mRNA expression” value (A-375 [1]) was “Active” and the GI50 (NCI) was 190 nM. The GI50 (UO-31) was 360 nM, the GI50 (SF-539) was 220 nM and the GI50 (SNB-19) was 280 nM. The GI50 (IGROV-1) was 180 nM, the Activity (A-375 [2]) was “Active” and the GI50 (A549) was 230 nM. For the same compound, the GI50 (PC-3) was 290 nM, the GI50 (UACC-62) was 160 nM and the GI50 (MDA-MB-435) was 160 nM. The GI50 (NCI-H23) was 230 nM, the GI50 (SW-620) was 160 nM and the GI50 (T47D) was 170 nM. For the same compound, the GI50 (OVCAR-4) was 370 nM, the GI50 (A498) was 160 nM and the GI50 (HCT-15) was 1090 nM. The GI50 (ACHN) was 290 nM, the GI50 (KM12) was 170 nM and the GI50 (SK-MEL-5) was 160 nM. For the same compound, the GI50 (M14) was 170 nM, the GI50 (EKVX) was 870 nM and the Activity (A-375 [3]) was “Active”. The GI50 (K562) was 60 nM, the GI50 (SF-268) was 260 nM and the GI50 (HOP-92) was 350 nM. The Activity (A-375 [4]) was “Active”, the GI50 (NCI-H226) was 160 nM and the GI50 (SN12C) was 240 nM. The GI50 (NCI-H322M) was 260 nM, the GI50 (U-251) was 160 nM and the Activity (A-375 [5]) was “Active”. For the same compound, the GI50 (MCF7) was 170 nM, the inhibition (A-375 [6]) was “Active” and the GI50 (OVCAR-3) was 200 nM. The GI50 (DU-145) was 260 nM, the GI50 (HT-29) was 260 nM and the Activity (A-375 [7]) was “Active”.
